Data from the RNAGym collection of RNA variant scans (doi:10.1126/science.aae0568).
Variants at the floor of the assay were thinned out.

B1: tRNA (parent)
chain: GUUCCGUUGGCGUAAUGGUAACGCGUCUCCCUCCUAAGGAGAAGACUGCGGGUUCGAGUCCCGUACGGAACG

Variants of: B1
Experiment: yeast fitness relative to wild type (ratio to wild type); higher = fitter; tRNA-Arg(CCU), competitive growth, 37 C, YPD
Procedure, shortened: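 Genotype frequency changes were the basis for Darwinian fitness relative to wild type. The frequencies came from 100-nucleotide paired-end sequencing of gene amplicons from the start population and each end population of pooled yeast strains with tRNA-Arg(CCU) gene variants at the native locus. Competition ran in YPD at 37°C for 24 hours in six replicates, genotypes needed ≥ 100 starting reads, and estimates < 0.5 were set to 0.5.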
With GUUCCGUUGGCGUAAUGGUAACGCGUCUCCCUCCUACGGAGAAGACUGCGGGUUCGAGUCCCGUUCGGAACG [A37C A65U] the yeast fitness was 0.866.
In the case of GUUCCGUUGGCGUAAUGGUAACGCGUCUCCCUCCUAUGGAGAAGUCUGCGGGUUCGAGUCCGGUACGGAACG [A37U A45U C62G], the yeast fitness is reported as at most 0.5.
For GUUCCGUUGGCGUAAUGGUAACGCGUCUCCCUCCUAGGGAGAAGACUGCGGGUUCGAGACCCGUACGGAACG [A37G U59A], the yeast fitness was 0.663.
Variant GUUCCGUUGGCGUAAUGGUAACGCGUCUCCCUCCUAUGGAGAAGACUGCGGGUUCGAGCCCCGUACGGAACG [A37U U59C] has a yeast fitness of 0.721.
GUUCCGUUGGCGUAAUGGUAACGCGUCUCCCUCCUACGGAGAAGACGGCGGGAUCGAGUCCCGUACGGAACG [A37C U47G U53A] showed a yeast fitness of 0.535.
GUUCCGUUGGCGUAAUGGUAACGCGUCUCCCUCCUACGGAGAAGACUGCGGGUUCGAGUGCCGUACGGAACG [A37C C60G] showed a yeast fitness of 0.562.
Variant GUUCCGUUGGCGUAAUGGUAACGCGUCUCCCUCCUAGGGAGAAGAAUGCGGGUUCGAGUCCCGUACGGAACG [A37G C46A] has a yeast fitness of 0.774.
GUUCCGUUGGCGUAAUGGUAACGCGUCUCCCUCCUAGGGAGCAGACUGCGGGUUCGAGUCCCGUACGGACCG [A37G A42C A70C] showed a yeast fitness of 0.729.
GUUCCGUUGGCGUAAUGGUAACGCGUCUCCCUCCUAGGGAGAAGACUGCGGGUUCGAGUCCCCUUCGGAACG [A37G G63C A65U] gave a yeast fitness of at most 0.5.
GUUCCGUUGGCGUAAUGGUAACGCGUCUCCCUCCUAUGGAGAAGACUGCGGGUUCGAGUCCCGUACAGAACG [A37U G67A] gave a yeast fitness of 0.724.
GUUCCGUUGGCGUAAUGGUAACGCGUCUCCCUCCUACGGAGAAGACUGCGGGUUCGAGUGCGGUACGGAACG [A37C C60G C62G] showed a yeast fitness of at most 0.5.
Variant GUUCCGUUGGCGUAAUGGUAACGCGUCUCCCUCCUAAAGAGAAGACUGCGGGUUCGUGUCCCGUACGGAACG [G38A A57U] has a yeast fitness of 0.772.
For GUUCCGUUGGCGUAAUGGUAACGCGUCUCCCUCCUAGGGAGAAGGCUGCGGGUUCGAGUCCCGUACGGAACG [A37G A45G], the yeast fitness was 0.707.
Work on GUUCCGUUGGCGUAAUGGUAACGCGUCUCCCUCCUAUGGAGAAGACUGCGGGUUGGAGUCCCGUACGCAACG [A37U C55G G68C] yielded a yeast fitness of at most 0.5.
Variant GUUCCGUUGGCGUAAUGGUAACGCGUCUCCCUCCUAUGGAGAAGACUGCGGGUUCGCGUCCCGGACGGAACG [A37U A57C U64G] has a yeast fitness of at most 0.5.
GUUCCGUUGGCGUAAUGGUAACGCGUCUCCCUCCUACGGAGAAGACUGUGGGUUCGAGUCCCGUACGGAACG [A37C C49U] showed a yeast fitness of 0.848.
In the case of GUUCCGUUGGCGUAAUGGUAACGCGUCUCCCUCCUAGGGAGAAGACUGCGGGCUCGAGUCCCGUACAGAACG [A37G U53C G67A], the yeast fitness is reported as at most 0.5.
For GUUCCGUUGGCGUAAUGGUAACGCGUCUCCCUCCUAUGGCGAAGACUGCGAGUUCGAGUCCCGUACGGAACG [A37U A40C G51A], the yeast fitness was 0.687.
For GUUCCGUUGGCGUAAUGGUAACGCGUCUCCCUCCUACGGAGAAGACAGCGGGUUCGAGUCCCGUACGGAACG [A37C U47A], the yeast fitness was 0.674.
In the case of GUUCCGUUGGCGUAAUGGUAACGCGUCUCCCUCCUAUGGAGAAGACUGCGGGUUCGAGUCCCAUACGGAACG [A37U G63A], the yeast fitness is reported as 0.642.
Variant GUUCCGUUGGCGUAAUGGUAACGCGUCUCCCUCCUAGGGAGAAGACUGCGGGCUCGCGUCCCGUACGGAACG [A37G U53C A57C] has a yeast fitness of at most 0.5.
Work on GUUCCGUUGGCGUAAUGGUAACGCGUCUCCCUCCUAUGGAGAAGACUGCGGGUACGAGUCCCGUACGGAACG [A37U U54A] yielded a yeast fitness of at most 0.5.
Work on GUUCCGUUGGCGUAAUGGUAACGCGUCUCCCUCCUAGGGAGAAGACUGCGGGUUCGAGUCCCGUAUGGUACG [A37G C66U A69U] yielded a yeast fitness of 0.674.
GUUCCGUUGGCGUAAUGGUAACGCGUCUCCCUCCUAAAGAGCAGACUGCGGGUCCGAGUCCGGUCAGGAACG [G38A A42C U54C C62G A65C C66A] showed a yeast fitness of at most 0.5.
Variant GUUCCGUUGGCGUAAUGGUAACGCGUCUCCCUCCUAUGGAGAAGACUGCGGGGUCAAGUCCCGUACGGACCG [A37U U53G G56A A70C] has a yeast fitness of at most 0.5.
Variant GUUCCGUUGGCGUAAUGGUAACGCGUCUCCCUCCUAGGGAGAAGACUGCGGGUUCGAGUCCCGUACAGAACG [A37G G67A] has a yeast fitness of 0.819.
With GUUCCGUUGGCGUAAUGGUAACGCGUCUCCCUCCUAUGGAGAAGACUGUGGGUUCGAAUCCCGUACGGAACG [A37U C49U G58A] the yeast fitness was 0.57.
With GUUCCGUUGGCGUAAUGGUAACGCGUCUCCCUCCUAGGGAGAAAACUGCGGGUUCGAGUCCCGUACGGACCG [A37G G44A A70C] the yeast fitness was 0.859.
In the case of GUUCCGUUGGCGUAAUGGUAACGCGUCUCCCUCCUAUGGAGAAGACUGUGGGUUCGAGUCGCGUACGGAACG [A37U C49U C61G], the yeast fitness is reported as at most 0.5.
GUUCCGUUGGCGUAAUGGUAACGCGUCUCCCUCCUAUGGAGAAGUCCGCGGGUUCGAGUCCGGUACGGAACG [A37U A45U U47C C62G] gave a yeast fitness of at most 0.5.
For GUUCCGUUGGCGUAAUGGUAACGCGUCUCCCUCCUAGCGAGAAGACUGCGGAUUCGAGUCUCGUACGGAACG [A37G G38C G52A C61U], the yeast fitness was 0.653.
GUUCCGUUGGCGUAAUGGUAACGCGUCUCCCUCCUAGGGAGAAGACAGCGGGUUAGACUCCCGUACGGAACG [A37G U47A C55A G58C] showed a yeast fitness of at most 0.5.
Variant GUUCCGUUGGCGUAAUGGUAACGCGUCUCCCUCCUAUGGAGAAGACUGCGGGUUCGAAUCCCGUACGGAACG [A37U G58A] has a yeast fitness of 0.767.
Work on GUUCCGUUGGCGUAAUGGUAACGCGUCUCCCUCCUACGGAGAAGAUUGCGGGUUCGAGACCCGUACGGAACG [A37C C46U U59A] yielded a yeast fitness of at most 0.5.
For GUUCCGUUGGCGUAAUGGUAACGCGUCUCCCUCCUAUAGAGAAGACUGCGGGUUCGAGUCCCGUACGGAACG [A37U G38A], the yeast fitness was 0.631.
For GUUCCGUUGGCGUAAUGGUAACGCGUCUCCCUCCUAAAGAGAAGACUGCGGGUUCGAGUCCCGUACGGAACG [G38A], the yeast fitness was 1.02.
In the case of GUUCCGUUGGCGUAAUGGUAACGCGUCUCCCUCCUACCGAGAAGACUGCGGGUUCGAGUCCCGUACGGAACG [A37C G38C], the yeast fitness is reported as 0.502.
